# Screens as filed in PubChem BioAssay.
# V1aR counter: agonists of human V1a receptor, primary screen, counter-screen for OXTR agonist project, fluorescence, CHO-V1R cells; activation, % at 3 µM; 320,000 compounds, 0.25% hits; Vasopressin V1a receptor (Homo sapiens), P37288; Fluo-8 calcium fluorescence, agonist mode; 0% DMSO, 100% 3 nM vasopressin;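 active = activation above the mean activation of all tested compounds plus 3 SD, per screening run, cut at about 20% in these data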;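 also: signal is peak over basal fluorescence ratio across a 100 second FLIPR read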
# TAAR1 ag: human TAAR1 agonists, primary screen, Fluo-8 calcium fluorescence, CHO RD-HGA16 cells. Trace amine-associated receptor 1 (Homo sapiens), Q96RJ0. vehicle wells 0%, saturating PEA agonist 100%. activation, % at 3 µM. 360,000 compounds, 0.99% hits. AID 624467, 2012;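 active = activation above the mean activation of all test compounds in the run plus 3 SD, cut at about 38% in these data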
# Target sequence (Q96RJ0 whole entry, looked up): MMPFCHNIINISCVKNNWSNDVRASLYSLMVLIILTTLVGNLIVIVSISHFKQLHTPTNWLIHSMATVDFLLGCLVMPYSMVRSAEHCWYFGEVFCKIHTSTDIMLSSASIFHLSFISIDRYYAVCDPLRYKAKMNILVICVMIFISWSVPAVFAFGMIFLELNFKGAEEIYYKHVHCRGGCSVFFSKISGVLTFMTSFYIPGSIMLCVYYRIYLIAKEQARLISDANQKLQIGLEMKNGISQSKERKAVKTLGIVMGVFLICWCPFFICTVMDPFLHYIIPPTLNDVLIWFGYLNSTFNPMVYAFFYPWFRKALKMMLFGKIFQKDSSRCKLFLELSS
#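 System: CHO RD-HGA16 cells carrying human TAAR1 plus Gα16; Incubation: 17-24 h seeding, 75 min 37 °C dye, 30 min RT; Measured by: Fluo-8 fluorescence, 5 s baseline then 140 s kinetic read; Control set: DMSO and PEA EC100; Replication: single well for each compound.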
# OXTR ag: human OXTR agonists, primary screen, fluorescence, CHO-OTR cells, Fluo-8 calcium; Fluo-8 calcium fluorescence; normalized: DMSO 0%, oxytocin 100%; activation, % at 3 µM; 320,000 compounds, 0.32% hits; AID 2435, 2010;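 active = activation above the mean of all tested compounds plus 3 SD, cutoff set per screening run, cut at about 20% in these data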;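 also: peak over basal fluorescence ratio from a 100 s FLIPR kinetic read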
# OXTR potentiate: human OXTR potentiators, primary screen, fluorescence, CHO-OTR cells, Fluo-8 calcium | Oxytocin receptor (Homo sapiens), P30559 | Fluo-8 calcium fluorescence, potentiator mode; 0% = oxytocin EC15, 100% = EC100 | activation, % at 3 µM | 320,000 compounds, 0.061% hits | AID 2445, 2010;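 active = activation above that plate's cutoff, the mean activation of tested compounds plus 3 SD, cut at about 6.6% in these data, passing the limit was not always enough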;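 also: 100% uses oxytocin at 75 nM as the full agonist control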
#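 Assay system: CHO-OTR cells, human receptor / Also added: oxytocin at about EC15, sub-maximal agonist stimulus / Dosing: single dose, 3.0 µM nominal final compound concentration / Incubation: 6 min pre-incubation, 100 s read / Technique: Fluo-8 calcium dye fluorescence / Read-out: % activation vs EC15 and EC100 oxytocin / Benchmarks: EC15 oxytocin low, 75 nM oxytocin high / Replicates: singlicate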
# TAAR1 antag: human TAAR1 antagonists, primary screen, Fluo-8 calcium fluorescence, CHO RD-HGA16 cells; Trace amine-associated receptor 1 (Homo sapiens), Q96RJ0; antagonist; inhibition, % at 3 µM; 360,000 compounds, 1.5% hits; AID 624466, 2012;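 active = inhibition above a per-plate cutoff, the mean inhibition of test compounds on that plate plus 3 SD, cut at about 49% in these data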;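 also: 0% = DMSO plus EC80 beta-PEA response and 100% = DMSO alone without agonist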
#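 Assay system: CHO-derived RD-HGA16 cells stably expressing human TAAR1 plus Gα16. Timing: 140 s kinetic read after compound, 140 s after agonist. Technique: kinetic Fluo-8 calcium fluorescence measurement. Measure: % inhibition of agonist calcium response.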
# * hit, by the source's call; . = no result shown; + = active, no number. In the library only some 2.3% were active in any assay of this set; here they are far more common.
SMILES,V1aR counter,TAAR1 ag,OXTR ag,OXTR potentiate,TAAR1 antag
COc1ccc(CN(C)C(=O)C(Cc2ccccc2)NC(=O)c2ccccc2)cc1F (centres undefined),.,14,.,.,73*
CN(CC(=O)Nc1cccc(F)c1)C(=O)c1cc(-c2ccco2)nc2ccccc12,-1,11,-1,-6,44
CC(C)C[C@@H]1NC(=O)N(CCCn2ccnc2)C1=O,1,1,1,-5,-2
C#CCN1C(=O)S/C(=C/C=C/c2ccc(N(C)C)cc2)C1=O,24*,24,35*,-12,34
COc1cc(/C=C(/C#N)c2nc3ccccc3[nH]2)ccc1OCc1ccc(C(=O)O)o1,2,4,1,-1,7
O=C1NC[C@H](c2ccccc2)OC(=O)[C@H](Cc2ccc(F)cc2)CC/C=C/C[C@H]1CC(=O)N(CCO)Cc1ccccc1,0,41*,-1,-8,62*
COC(=O)C[C@H]1CC[C@@H](NC(=O)Nc2cccc(OC)c2)[C@@H](CO)O1,.,1,.,.,-10
CCOc1ccc(N2C(=O)CC(SCCN)C2=O)cc1 (centres undefined),2,4,3,5,-9
O=C(NCCN1C(=O)S/C(=C/c2cccnc2)C1=O)C1CC(=O)N(Cc2ccccc2)C1 (centres undefined),-1,8,-1,-4,-10
COc1nc2ccccc2nc1N1CCN(c2ccc(F)cc2)CC1,.,5,.,.,-11
COC(=O)[C@]12CCCCC=C1N(Cc1ccc3c(c1)OCO3)C(=O)[C@H](CC(=O)N1CCC(c3ccccc3)CC1)C2,.,1,.,.,56*
COC(CNC(=O)c1cn(C)c2ccc(S(=O)(=O)N3CCOCC3)cc2c1=O)OC,0,1,0,-6,-28
Cc1c(Cl)sn(-c2ccc(Cl)cc2)c1=O,.,12,.,.,61*
CCCSc1nc(N)c(C#N)c(-c2ccc(C)cc2)c1C#N,1,31,9,-19,54*
CCOC(=O)c1c(C)[nH]c(C)c1S(=O)(=O)N(C)CC(=O)NCc1cccc(Br)c1,-1,4,0,-4,-17
CC(C)CC(NC(=O)C(CC(C)C)NC(=O)OC(C)(C)C)C(=O)O (centres undefined),1,12,-1,-10,-6
CN(CC(=O)Nc1ccc(Cl)c(S(=O)(=O)N2CCOCC2)c1)C(=O)c1ccc(C#N)cc1,0,8,1,-3,-26
Cc1ccc(NC(=O)CSc2nn(-c3ccccc3)c(=S)s2)cc1S(=O)(=O)N(C)C,10,10,10,-9,51*
COc1cccc(-c2cc(C(=O)N3CCN(c4ncccn4)CC3)c3ccccc3n2)c1,-1,15,-1,-3,56*
O=C(CCSCc1ccccc1F)NCCc1ccccc1,-1,39*,-2,-8,76*
Cc1ccc2c(c1)nnn2C1CCN(S(=O)(=O)c2cccc(S(=O)(=O)N(C)C)c2)CC1,11,19,9,-24,56*
CC1CCN(S(=O)(=O)c2ccc(C(=O)N3CCOCC3)cc2)CC1,1,8,-1,-5,-3
Cc1ccc2c(c1)C1CN(C)CCC1N2Sc1ccccc1[N+](=O)[O-] (centres undefined),6,40*,7,-4,-2
COc1ccc(OS(=O)(=O)c2c(C)noc2C)cc1,0,-1,-1,2,6
Cc1ccc(-c2csc(N=C(N)N)n2)c(C)c1,3,38*,0,-12,-29
SMILES,V1aR counter,TAAR1 ag,OXTR ag,OXTR potentiate,TAAR1 antag
O=C(Nc1ccc(Br)cc1Br)Nc1cccc2[nH]c([C@@H]3O[C@H](CO)[C@@H](O)[C@H](O)[C@H]3O)nc12,.,5,.,.,14
O=C(c1ccccc1Cl)N1CCN(C(=O)C2CCCO2)CC1 (centres undefined),.,1,.,.,0
CCN(CC)C(=S)SSC(=S)N(CC)CC,10,47*,3,-1,32
CC(=O)Nc1ccc(NC(=O)C2CCCCN2S(=O)(=O)c2ccc(C(C)(C)C)cc2)cc1 (centres undefined),5,10,5,-15,55*
COc1cc(NS(=O)(=O)c2ccc(NC(=O)CCC(=O)O)cc2)nc(OC)n1,-1,-1,0,-1,-4
CCCC(=O)n1nc(-c2ccc(Cl)cc2)nc1SC,0,2,-2,-11,0
COc1ccc(NC(=O)C(C)Oc2ccc(/C(C)=N\O)cc2)cc1 (centres undefined),33*,55*,40*,-23,6
NCC(c1ccccc1Cl)c1c[nH]c2ccccc12 (centres undefined),5,8,8,-13,-3
CCN1C(=O)C(CC(=O)Nc2ccc(OC)cc2)N(CCc2ccc(OC)cc2)C1=S (centres undefined),5,28,4,-14,51*
O=C(Cn1cnc2sc(-c3ccccc3)cc2c1=O)NCCc1ccccc1,0,39*,0,-12,8
C[C@@H]1CNC(=O)c2c(C(=O)Nc3ccc(CNC(=O)OC(C)(C)C)cc3)ncn21,.,13,.,.,50*
O=C(NCc1ccccc1F)Nc1nnc([C@@H]2C[C@H](O)[C@@H](CO)O2)s1,.,2,.,.,-15
CCOC(=O)c1cc(-c2ccncc2)nc2c1c(C)nn2C,1,2,-1,-2,-30
Cc1cc(C)c(S(C)(=O)=O)c(N(C)N)n1,-1,6,0,-1,1
Cc1ccc(C2C(C#N)=C(N)SC(N)=C2C#N)c(C)c1,21*,.,20*,-24,.
CCCCNc1c(-c2ccc(-c3ccc(OC)cc3)c(OC)c2)nc2ccccn12,0,7,-2,-9,72*
N#C/C(=C\Nc1ccc2c(c1)OCCO2)C(=O)NCc1ccco1,0,-2,-3,-1,0
CCOC(=O)C1=C(COC(=O)/C=C/c2ccc(F)cc2)NC(=O)NC1C (centres undefined),.,18,.,.,55*
N#C/C=C(/N)N1CCN(c2ccc(Cl)c(Cl)c2)CC1,4,38*,6,-10,17
Cc1cc(C(=O)NCc2ccco2)sc1C,0,9,1,-2,-9
